From ChEMBL document CHEMBL3112425, “Design, synthesis, and structure-activity relationship studies of a potent PACE4 inhibitor” (J Med Chem, 2014)
Square brackets hold non-standard residues; d marks the D form. Peptide text beside a SMILES is read from it. * marks the point of attachment. NH(4-amidinobenzyl) = N=C(N)c1ccc(CN*)cc1; Nle = CCCC[C@H](N)C(=O)O

Key:
[1] = Half life in CD-1 mouse plasma at 0.5 ug/uL by RP-HPLC analysis; type: ADME, cell-free
Procedure, shortened: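 Peptides at 0.5 μg/μL were incubated at 37 °C in heparinized plasma pooled from mixed-sex CD1 mice. At each time point the reaction was stopped with 1 M guanidinium-HCl, then acetonitrile, and proteins were spun out. Supernatant peptide AUC (RP-HPLC) was compared with non-incubated samples. Half-life came from a one-phase decay fit. Run ≥3 times, duplicate per time point.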

DU-145 [2] = assay: Cellular uptake in human DU145 cells after 1 hr by propidium iodide staining-based FACS analysis; type: ADME, cell-based; details: du-145, 1 h
Procedure, shortened: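 FITC-βAla-labelled peptides at 10 μM were given to DU145 cells for 1 h in serum-free RPMI. Cells were collected, then washed twice with 0.05% trypsin (5 min, 37 °C) to strip membrane-bound peptide. Propidium iodide (10 μg/mL, 2 min) excluded damaged cells. FACS read 10 000 events/sample as geometric mean fluorescence, against untreated-cell autofluorescence.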

[3] = target: T1, Proprotein convertase subtilisin/kexin type 6 (Homo sapiens, UniProt P29122); assay: Inhibition of human recombinant PACE4 expressed in drosophila schneider 2 cells using pyroGlu-Arg-Thr-Lys-Arg-AMC as substrate after 1 hr
T1 sequence (P29122 whole entry): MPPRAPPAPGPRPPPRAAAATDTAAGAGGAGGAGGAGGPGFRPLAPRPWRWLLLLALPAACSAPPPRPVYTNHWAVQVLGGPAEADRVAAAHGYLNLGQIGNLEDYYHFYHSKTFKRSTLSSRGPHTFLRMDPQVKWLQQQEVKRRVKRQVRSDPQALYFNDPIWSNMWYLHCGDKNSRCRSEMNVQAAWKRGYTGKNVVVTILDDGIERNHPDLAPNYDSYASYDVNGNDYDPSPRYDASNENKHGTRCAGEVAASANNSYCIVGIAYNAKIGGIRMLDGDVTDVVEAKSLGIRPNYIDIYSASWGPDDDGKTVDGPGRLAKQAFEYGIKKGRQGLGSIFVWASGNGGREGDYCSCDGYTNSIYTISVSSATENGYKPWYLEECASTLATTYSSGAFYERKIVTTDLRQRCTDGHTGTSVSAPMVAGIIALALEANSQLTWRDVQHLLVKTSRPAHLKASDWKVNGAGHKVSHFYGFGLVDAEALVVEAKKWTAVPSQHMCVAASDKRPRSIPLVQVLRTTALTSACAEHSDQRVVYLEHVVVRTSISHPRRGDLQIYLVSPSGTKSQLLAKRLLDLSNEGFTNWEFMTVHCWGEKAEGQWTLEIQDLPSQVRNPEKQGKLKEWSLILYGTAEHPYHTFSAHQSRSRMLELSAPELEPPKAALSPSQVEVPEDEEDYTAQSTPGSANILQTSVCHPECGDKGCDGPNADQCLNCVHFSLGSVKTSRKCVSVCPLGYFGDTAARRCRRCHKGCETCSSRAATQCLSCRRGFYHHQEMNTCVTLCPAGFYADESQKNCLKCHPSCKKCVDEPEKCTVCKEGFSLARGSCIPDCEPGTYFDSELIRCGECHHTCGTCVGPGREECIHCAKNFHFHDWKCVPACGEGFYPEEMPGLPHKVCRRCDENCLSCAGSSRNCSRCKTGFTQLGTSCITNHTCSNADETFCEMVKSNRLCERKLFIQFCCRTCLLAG
Procedure, shortened: (§1)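 Human enzymes were expressed in Drosophila S2 cells and purified. Fluorogenic pyroGlu-RTKR-AMC was used at fixed concentration with varied inhibitor, 37 °C over 1 h. Buffers: furin, 100 mM Hepes pH 7.5, 1 mM CaCl2, 1 mM β-mercaptoethanol, 1.8 mg/mL BSA; PACE4 and PC7, 20 mM Bis-Tris pH 6.5, 1 mM CaCl2, 1.8 mg/mL BSA; PC2, same buffer at pH 5.7. Ki from IC50 (Cheng–Prusoff), or apparent Ki (Morrison) for tight binders. Triplicate, mean ± SD.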

Plasma = assay: Drug degradation in CD-1 mouse plasma at 0.5 ug/uL after 30 mins by MALDI-TOF MS analysis; type: ADME, cell-free; details: 0.5 h
Procedure, shortened: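 For fragment mapping, 100 μg peptide was incubated in murine plasma at 37 °C. At each time point, plasma samples were quenched with 3% TFA. Proteins were precipitated with 2 volumes acetonitrile and centrifuged at 17 000g. Supernatants were analyzed by MALDI-TOF MS for C-terminally truncated fragments.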

PC-3 [4] = assay: Cytotoxicity against human PC3 cells after 72 hrs by MTT assay; type: functional, cell-based; details: PC-3, 72 h
Procedure, shortened: (§2)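 Prostate cancer cells were kept in RPMI 1640 at 37 °C, 5% CO2, with 5% FBS for DU145 and 10% FBS for LNCaP and PC3. After 24 h, medium was changed and peptides added at various concentrations, up to 350 μM. Viability was read by MTT after 72 h treatment. IC50 from dose–response curves, triplicate, mean ± SEM.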

DU-145 [5] = assay: Cytotoxicity against human DU145 cells after 72 hrs by MTT assay; type: functional, cell-based; details: DU-145, 72 h; procedure, shortened: as §2
Furin = Furin (Homo sapiens, UniProt P09958); assay: Inhibition of human recombinant furin expressed in drosophila schneider 2 cells using pyroGlu-Arg-Thr-Lys-Arg-AMC as substrate after 1 hr; procedure, shortened: as §1
[6] = Acute toxicity in human DU145 cells assessed as cell death/lysis at 100 uM after 4 hrs by LDH assay; type: cell-based, DU-145; details: read-out: INH
Procedure, shortened: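 DU145 cells (RPMI 1640, 5% FBS, 37 °C, 5% CO2) plated; 24 h later peptides added at 100 μM. After 4 h, release of lactate dehydrogenase into the medium was quantified enzymatically with a commercial LDH cytotoxicity kit as the measure of acute membrane damage/lysis.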

LNCaP [7] = assay: Cytotoxicity against human LNCAP cells after 72 hrs by MTT assay; type: functional, cell-based; procedure, shortened: as §2
PC-3 [8] = assay: Cytotoxicity against human PC3 cells up to 350 uM after 72 hrs by MTT assay; type: functional; procedure, shortened: as §2
LNCaP [9] = assay: Cytotoxicity against human LNCAP cells up to 350 uM after 72 hrs by MTT assay; type: functional; procedure, shortened: as §2
DU-145 [10] = assay: Cytotoxicity against human DU145 cells up to 350 uM after 72 hrs by MTT assay; type: functional; procedure, shortened: as §2
[11] = target: T2, Neuroendocrine convertase 2 (Homo sapiens, UniProt P16519); assay: Inhibition of human PC2 expressed in drosophila schneider 2 cells using pyroGlu-Arg-Thr-Lys-Arg-AMC as substrate after 1 hr; procedure, shortened: as §1
T2 sequence (P16519 whole entry): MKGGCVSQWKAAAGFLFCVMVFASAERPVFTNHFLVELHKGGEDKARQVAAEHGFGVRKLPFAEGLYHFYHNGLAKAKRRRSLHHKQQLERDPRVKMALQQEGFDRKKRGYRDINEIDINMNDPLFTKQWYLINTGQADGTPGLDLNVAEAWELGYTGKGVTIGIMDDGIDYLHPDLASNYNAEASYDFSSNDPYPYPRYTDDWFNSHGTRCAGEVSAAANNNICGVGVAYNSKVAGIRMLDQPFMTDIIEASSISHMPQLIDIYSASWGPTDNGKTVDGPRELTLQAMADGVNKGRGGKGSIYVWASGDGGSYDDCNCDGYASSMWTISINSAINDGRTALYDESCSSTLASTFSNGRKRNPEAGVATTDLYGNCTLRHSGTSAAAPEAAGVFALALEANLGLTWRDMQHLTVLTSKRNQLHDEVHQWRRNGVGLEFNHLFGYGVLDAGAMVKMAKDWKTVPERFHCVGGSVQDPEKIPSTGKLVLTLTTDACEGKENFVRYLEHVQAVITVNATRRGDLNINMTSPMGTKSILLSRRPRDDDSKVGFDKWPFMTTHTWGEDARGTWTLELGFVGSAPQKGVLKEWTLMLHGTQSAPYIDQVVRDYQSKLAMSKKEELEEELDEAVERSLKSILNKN

[12] = target: T3, Proprotein convertase subtilisin/kexin type 7 (Homo sapiens, UniProt Q16549); assay: Inhibition of human PC7 expressed in drosophila schneider 2 cells using pyroGlu-Arg-Thr-Lys-Arg-AMC as substrate after 1 hr; procedure, shortened: as §1
T3 sequence (Q16549 whole entry): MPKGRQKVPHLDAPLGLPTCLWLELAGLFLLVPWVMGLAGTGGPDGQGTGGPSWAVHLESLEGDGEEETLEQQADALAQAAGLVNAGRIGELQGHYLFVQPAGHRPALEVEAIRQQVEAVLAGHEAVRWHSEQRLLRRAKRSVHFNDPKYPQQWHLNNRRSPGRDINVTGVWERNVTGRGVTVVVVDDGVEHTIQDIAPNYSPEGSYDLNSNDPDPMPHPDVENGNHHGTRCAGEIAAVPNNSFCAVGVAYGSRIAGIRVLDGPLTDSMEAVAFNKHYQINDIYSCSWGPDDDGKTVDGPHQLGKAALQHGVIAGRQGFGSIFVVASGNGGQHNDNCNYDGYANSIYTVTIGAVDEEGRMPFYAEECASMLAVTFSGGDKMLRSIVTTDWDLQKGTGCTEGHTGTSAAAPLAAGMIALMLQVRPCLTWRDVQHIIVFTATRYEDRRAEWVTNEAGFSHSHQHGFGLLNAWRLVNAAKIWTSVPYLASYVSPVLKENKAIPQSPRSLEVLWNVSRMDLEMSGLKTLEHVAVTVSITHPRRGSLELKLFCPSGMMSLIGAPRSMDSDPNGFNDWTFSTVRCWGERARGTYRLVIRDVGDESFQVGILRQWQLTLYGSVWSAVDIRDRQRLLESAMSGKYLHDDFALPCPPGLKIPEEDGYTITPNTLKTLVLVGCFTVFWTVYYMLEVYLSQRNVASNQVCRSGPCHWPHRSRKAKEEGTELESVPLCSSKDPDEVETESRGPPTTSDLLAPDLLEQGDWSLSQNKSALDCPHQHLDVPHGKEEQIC

Chain of Furin (P09958 whole entry): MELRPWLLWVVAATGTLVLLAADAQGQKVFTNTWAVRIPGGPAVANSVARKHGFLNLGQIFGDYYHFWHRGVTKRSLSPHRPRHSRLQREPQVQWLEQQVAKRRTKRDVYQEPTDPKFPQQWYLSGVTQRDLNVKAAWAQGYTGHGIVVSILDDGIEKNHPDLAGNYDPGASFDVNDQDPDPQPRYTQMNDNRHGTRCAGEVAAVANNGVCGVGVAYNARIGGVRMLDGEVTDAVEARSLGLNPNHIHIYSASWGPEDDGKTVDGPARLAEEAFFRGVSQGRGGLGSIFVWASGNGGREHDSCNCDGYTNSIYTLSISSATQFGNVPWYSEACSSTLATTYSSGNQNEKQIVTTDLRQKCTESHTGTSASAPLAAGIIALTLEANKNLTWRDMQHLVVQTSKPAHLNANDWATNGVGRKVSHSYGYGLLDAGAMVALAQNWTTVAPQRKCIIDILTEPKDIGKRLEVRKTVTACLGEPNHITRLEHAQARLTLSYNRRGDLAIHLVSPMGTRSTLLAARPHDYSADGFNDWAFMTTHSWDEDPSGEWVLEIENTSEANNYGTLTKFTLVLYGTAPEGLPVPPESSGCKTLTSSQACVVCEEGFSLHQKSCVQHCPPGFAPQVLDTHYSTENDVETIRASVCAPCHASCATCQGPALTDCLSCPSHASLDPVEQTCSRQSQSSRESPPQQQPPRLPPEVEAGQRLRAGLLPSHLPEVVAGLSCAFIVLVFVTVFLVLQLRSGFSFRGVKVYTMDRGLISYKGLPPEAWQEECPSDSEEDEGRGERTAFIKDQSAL

| SMILES | half-life at 0.5 ug/uL [1] [h] | Ki [3] [µM] | Stability (Plasma) | Ki [11] [µM] | Ki [12] [µM] | Drug uptake (DU-145 [2]) | IC50 (PC-3 [4]) [µM] | IC50 (DU-145 [5]) [µM] | Ki (Furin) [µM] | cytotoxicity at 4 h, 100 µM [6] [%] | IC50 (LNCaP [7]) [µM] | inhibition (INH) (PC-3 [8]) [%] | inhibition (INH) (LNCaP [9]) [%] | inhibition (INH) (DU-145 [10]) [%] |
| --- | --- | --- | --- | --- | --- | --- | --- | --- | --- | --- | --- | --- | --- | --- |
| CC(=O)N[C@H](CC(C)C)C(=O)N[C@@H](CC(C)C)C(=O)N[C@@H](CC(C)C)C(=O)N[C@@H](CC(C)C)C(=O)N[C@@H](CCCN=C(N)N)C(=O)N[C@H](C(=O)N[C@@H](CCCCN)C(=O)N[C@@H](CCCN=C(N)N)C(N)=O)C(C)C | 8.6 | 0.024 | Unstable |  |  | Active | 190 | 70 | 0.76 | < 5 | 150 |  |  |  |
| CC(=O)N[C@H](CC(C)C)C(=O)N[C@H](CC(C)C)C(=O)N[C@H](CC(C)C)C(=O)N[C@H](CC(C)C)C(=O)N[C@@H](CCCNC(=N)N)C(=O)N[C@H](C(=O)N[C@@H](CCCCN)C(=O)N[C@@H](CCCNC(=N)N)C(N)=O)C(C)C |  | 14 |  |  |  |  |  |  | 7.3 | < 5 |  | <50 | <50 | <50 |
| CC(=O)N[C@@H](CC(C)C)C(=O)N[C@@H](CC(C)C)C(=O)N[C@@H](CC(C)C)C(=O)N[C@@H](CC(C)C)C(=O)N[C@@H](CCCN=C(N)N)C(=O)N[C@H](C(=O)N[C@@H](CCCCN)C(=O)NCc1ccc(C(=N)N)cc1)C(C)C (Ac-LLLLRVK-{NH(4-amidinobenzyl)}) | 12 | 0.0031 | Unstable | 0.00024 | 0.0138 |  |  |  | 0.0043 | < 5 |  |  |  |  |

More lines, main results first:

| half-life at 0.5 ug/uL [1] [h] | Ki [3] [µM] | Stability (Plasma) | Ki [11] [µM] | Ki [12] [µM] | SMILES | Drug uptake (DU-145 [2]) | IC50 (PC-3 [4]) [µM] | IC50 (DU-145 [5]) [µM] | Ki (Furin) [µM] | cytotoxicity at 4 h, 100 µM [6] [%] | IC50 (LNCaP [7]) [µM] | inhibition (INH) (PC-3 [8]) [%] | inhibition (INH) (LNCaP [9]) [%] | inhibition (INH) (DU-145 [10]) [%] |
| --- | --- | --- | --- | --- | --- | --- | --- | --- | --- | --- | --- | --- | --- | --- |
| 5.1 | 0.02 | Unstable |  |  | CC(=O)N[C@@H](CC(C)C)C(=O)N[C@@H](CC(C)C)C(=O)N[C@@H](CC(C)C)C(=O)N[C@@H](CC(C)C)C(=O)N[C@@H](CCCNC(=N)N)C(=O)N[C@H](C(=O)N[C@@H](CCCCN)C(=O)N[C@@H](CCCNC(=N)N)C(N)=O)C(C)C | Active |  |  |  | < 5 |  | <50 |  |  |
|  | 0.385 |  |  |  | CCCC[C@H](NC(=O)[C@H](CC(C)C)NC(=O)[C@H](CC(C)C)NC(C)=O)C(=O)N[C@@H](CC(C)C)C(=O)N[C@@H](CCCNC(=N)N)C(=O)N[C@H](C(=O)N[C@@H](CCCCN)C(=O)N[C@@H](CCCNC(=N)N)C(N)=O)C(C)C (Ac-LL[Nle]LRVKR-NH2) |  |  | 190 | 1.98 | < 5 |  | <50 | <50 |  |
